From article PMC5339005 (International Journal of Nanomedicine, 2017) come the findings set out here.

One data set has as its system HCEpiC and ARPE-19 cells. As to the kind of experiment: Gly-Sar cell viability by MTT assay. The note with it: even at 10 mM; cells not stated at the place (Figure S6). Type of data set: cell-based. (Tetrazolium dyes change colour on reduction, which living cells bring about.)
Data set [1] has as its system HCEpiC. The data set is described as follows: Flow cytometry uptake mechanism with endocytic inhibitors, HCEpiC. The format is cell-based, human. The note with it: inhibitor pre-incubated 30 min, nanocomposites 4 h. The essentials:
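HCEpiC were seeded at 10^5 cells/well in 12-well plates and grown 6 days, with medium refreshed every 2 days. FITC-labeled nanocomposites (2 μg/mL FITC) were then added for 4 h at 37°C. Cells were rinsed twice with cold DPBS, trypsinized, resuspended at 5×10^5–1×10^6 cells/mL and read by flow cytometry at 495/525 nm. Untreated cells served as control; n=3.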

Data set [2] deals with ARPE-19 cells. As to the kind of experiment: Flow cytometry uptake mechanism with endocytic inhibitors, ARPE-19. Type of data set: cell-based. The note with it: inhibitor pre-incubated 30 min, nanocomposites 4 h. The essentials: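 ARPE-19 cells were seeded at 10^5 cells/well in 12-well plates and grown 5 days, with one medium change. FITC-labeled nanocomposites (4 μg/mL FITC) were then added for 4 h at 37°C in serum-free medium. Cells were rinsed with cold PBS, trypsinized and read by flow cytometry at 495/525 nm. Untreated cells served as control; n=3.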
For orientation: In flow cytometry, cells or beads pass a laser one at a time.

The nature of data set [3]: In vitro drug release, dynamic dialysis method. Type of data set: physicochemical. The note with it: PBS pH 7.4, within 2 h. The essentials: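 Free drug solution or drug-loaded nanosheet suspension (1 mL, 50 μg drug) was placed in a dialysis bag (MWCO 8–14 kDa) in PBS pH 7.4 at 35°C±0.5°C, shaken at 400 rpm. Samples of 0.5 mL were taken at 10–720 min, filtered through 0.22 μm and replaced with fresh PBS. Drug was quantified by HPLC.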

The subject of data set [4] is HCEpiC. The data set is described as follows: Cellular uptake, inverted fluorescence microscope, HCEpiC. The format is cell-based, human. The note with it: 2 μg/mL FITC, 37°C, 1, 2 and 4 h. The gist of the method: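 HCEpiC were grown in poly-L-lysine-coated flasks (2 μg/cm2) in serum-free corneal epithelial medium with growth supplement, under 5% CO2 at 37°C. They were seeded at 5×10^4 cells/well in 24-well plates and grown 6 days, with medium refreshed every 2 days. Cells were exposed for 1, 2 and 4 h at 37°C to FITC-labeled test nanocomposites, free FITC or polymer–FITC control solution, at 2 μg/mL FITC. They were washed three times with DPBS and imaged by inverted fluorescence microscopy.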

The test system of data set [5] is ARPE-19 cells. As to the kind of experiment: Cellular uptake, inverted fluorescence microscope, ARPE-19. The note with it: ARPE-19, 4 μg/mL FITC, 37°C, 1, 2 and 4 h. The format is cell-based. The gist of the method: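 ARPE-19 cells were grown in DMEM/F-12 with 10% FBS under 5% CO2 at 37°C. They were seeded at 5×10^4 cells/well in 24-well plates and grown 2 days. Cells were exposed for 1, 2 and 4 h at 37°C to FITC-labeled test nanocomposites, free FITC or polymer–FITC control solution (3.8×10−4% or 0.008% w/v polymer), at 4 μg/mL FITC. They were washed three times with PBS and imaged by inverted fluorescence microscopy.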

Counter-ions that a name gives are not always drawn. Square brackets hold non-standard residues; d marks the D form. Peptide text beside a SMILES is read from it. Sar = CNCC(=O)O

Turning to `CN(CC(=O)O)C(=O)CN` [Gly-Sar] (H-Gly-[Sar]-OH), the “Cytotoxicity (cell viability by MTT)” value in the data set with HCEpiC and ARPE-19 cells was “no cytotoxicity”.
For `C[C@@H]1[C@H](O)[C@@H](C)/C=C/C=C/CC/C=C/C=C/C=C/C=C/C(O[C@H]2O[C@H](C)[C@@H](O)[C@H](N)[C@@H]2O)CC2O[C@](O)(CC(O)C(O)CCC(O)CC(O)CC(O)CC(=O)O[C@H]1C)CC(O)C2C(=O)O` (stereo partly shown) [Nystatin, nystatin], the “Effect of inhibitor on cellular uptake of FITC-labeled nanocomposites vs control” value (“Effect of inhibitor … vs control” for short) in the data set on HCEpiC [1] and with ARPE-19 cells [2] was “no significant influence” each time.
Take `O=C([O-])c1cc(=O)c2c3nc4ccccc4oc-3cc(=O)c2[nH]1.[Na+]` [PRN solution, Pirenoxine sodium]: the “Cumulative release of PRN” value in data set [3] is ~ 100%.
In the case of `N=C(N)NC(=O)c1nc(Cl)c(N)nc1N` [amiloride], the “Effect of inhibitor … vs control” value in the data set on HCEpiC [1] and in the data set on ARPE-19 cells [2] was “no effect” each time.
Take `CN(C)CCCN1c2ccccc2Sc2ccc(Cl)cc21` [chlorpromazine, chlorpromazine hydrochloride]: the “Effect of inhibitor … vs control” value in the data set on HCEpiC [1] and in the data set with ARPE-19 cells [2] was “significantly decreased” in each case.
Take `O=C1OC2(c3ccc(O)cc3Oc3cc(O)ccc32)c2ccc(N=C=S)cc21` [free FITC, fluorescein isothiocyanate (FITC) isomer I]: the “Fluorescence of cells (cellular uptake)” value in the data set on HCEpiC [4] and with ARPE-19 cells [5] was “negligible fluorescence” in each case.
Regarding `O=c1c(-c2ccc(O)cc2)coc2cc(O)cc(O)c12` [genistein], the “Effect of inhibitor … vs control” value with HCEpiC [1] and with ARPE-19 cells [2] was “no significant influence” each time.
With `OC[C@H]1O[C@@](CO)(O[C@H]2O[C@H](CO)[C@@H](O)[C@H](O)[C@H]2O)[C@@H](O)[C@@H]1O` [hypertonic sucrose, sucrose], the “Effect of inhibitor … vs control” value in the data set with HCEpiC [1] and with ARPE-19 cells [2] was “significantly decreased” each time.
`[N-]=[N+]=[N-].[Na+]` [sodium azide]: the “Effect of inhibitor … vs control” value in the data set with HCEpiC [1] and in the data set with ARPE-19 cells [2] was “decreased” each time.
